# High-throughput results: PubChem BioAssay, Broad Institute
# E-sel inducer – induces E-selectin expression in human endothelial cells; 260,000 compounds, 0.37% hits; AID 686992; P16581; HUVEC E-selectin immunofluorescence imaging; normalized: neutral wells 0, TNF-alpha wells 100; activation, % at 7.58 µM;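 active = mean E-selectin-positive cell signal at least 10% of the positive control, reached in at least 60% of replicates, without over 20% cell loss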
# Target sequence (P16581 whole entry, looked up): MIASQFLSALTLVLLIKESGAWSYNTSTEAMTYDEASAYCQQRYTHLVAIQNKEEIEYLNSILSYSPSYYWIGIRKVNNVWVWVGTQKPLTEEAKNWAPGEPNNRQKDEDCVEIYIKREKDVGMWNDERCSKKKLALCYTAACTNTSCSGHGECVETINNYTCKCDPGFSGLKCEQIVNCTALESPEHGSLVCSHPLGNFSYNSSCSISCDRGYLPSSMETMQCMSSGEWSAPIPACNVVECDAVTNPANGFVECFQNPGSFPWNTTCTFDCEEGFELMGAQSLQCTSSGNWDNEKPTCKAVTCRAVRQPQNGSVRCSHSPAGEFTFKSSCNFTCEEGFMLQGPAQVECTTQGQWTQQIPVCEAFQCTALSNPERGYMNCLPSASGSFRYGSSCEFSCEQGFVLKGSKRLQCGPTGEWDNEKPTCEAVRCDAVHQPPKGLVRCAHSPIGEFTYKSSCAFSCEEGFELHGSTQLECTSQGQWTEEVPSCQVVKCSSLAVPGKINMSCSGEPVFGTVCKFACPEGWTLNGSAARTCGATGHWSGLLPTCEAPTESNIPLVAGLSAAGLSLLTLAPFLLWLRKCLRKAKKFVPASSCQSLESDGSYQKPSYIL
#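 Read-out: % PE-positive cells | Test system: HUVEC | Doses: One compound dose added by pin transfer | Buffer or medium: EGM-2 over gelatin coat | Signal: Immunofluorescence imaging | Benchmarks: TNF-alpha, DMSO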
# rRNA inh HTS – selective bacterial rRNA inhibition in E. coli. GFP signal change (wild-type ribosome), % (no concentration beside the values). 350,000 compounds, 1.6% hits. AID 720706. E. coli WT GFP vs humanized-ribosome RFP mutants, fluorescence, 24 h; hits give low values; DMSO median 0, no signal -100;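 active = significant combined selectivity score with lowered wild-type GFP, culture density cut under 30%, mutant RFP and density less affected; inactive = any of these conditions unmet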
# EWS-Fli inh – EWS/Fli transcriptional activity inhibition; A673 NR0B1-luciferase reporter, viability-normalised; 350,000 compounds, 0.67% hits; inhibition, % at 12.6 µM; AID 651661;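 active = mean inhibition of at least 50% after viability correction, with every replicate also passing that limit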;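 also: firefly luciferase signal divided by Alamar Blue viability fluorescence both relative to DMSO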
# LGR2 inh – Drosophila LGR2 receptor signaling inhibition. HEK293 LGR2, CRE-luciferase, bursicon-stimulated, 4 h. inhibition, % at 9.99 µM. 380,000 compounds, 0.35% hits;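 active = drop in luminescence signal, shown as inhibition above about 50% in the replicate tests, limit read from the data, passing the limit was not always enough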;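 also: agonist challenge used bursicon conditioned medium at about half maximal strength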
# Numbers stand for hits; - = inactive; . = no result shown; ! = a repeat was not active. Compounds with a hit are over-represented: about 2.4% of the library has one in this group of screens.
SMILES,E-sel inducer,rRNA inh HTS,EWS-Fli inh,LGR2 inh
COP(=O)(C#Cc1ccccc1)C(O)c1ccc(Br)cc1 (stereo not given),.,-30,-,-
Clc1ccccc1N1CCN(Cc2ccc3c(c2)OCO3)CC1,.,-,-,-
Oc1ccc2c3c1OC1c4oc5ccccc5c4C[C@@]4(O)[C@@H](C2)N(CC2CC2)CC[C@]314 (stereo not given in full),.,-20,-,-
CC1(CCO)CC(C)(CCc2ccccc2)OO1 (stereo not given),.,.,67,.
CC1OC(OC2C(O)CC(OC3C(O)CC(OC4CCC5(C)C(CCC6C5CCC5(C)C(C7=CC(=O)OC7)C(O)CC65O)C4)OC3C)OC2C)CC(O)C1O (stereo not given),.,.,-,87
COc1ccc(-c2cc(=NCCCCCC(=O)O)c3cc(C)ccc3o2)cc1,-,-,-,-
c1ccc2nc(N3CCNCC3)ccc2c1,70!,-,-,-
C=COCCn1c(C)c(C(C)=O)c2cc(O)ccc21,56,-,-,-
COc1ccc(CCn2c(O)c(/C=N/N3CCOCC3)c(=O)[nH]c2=O)cc1OC,-,-,-,-
Cn1c(NN=O)nc2ccccc21,.,-23,-,-
O=C(O)c1nn(Cc2ccc(Cl)cc2Cl)c2ccccc12,-,.,-,63
CC(=O)N1C[C@@H]2N[C@H](C1)C2c1ccc(Br)cc1 (stereo not given in full),.,-,.,.
c1ccc2c(N3CCNCC3)cccc2c1,-,.,-,-
O=C1NC2C(O)C(O)C(O)C(O)C2c2cc3c(c(O)c21)OCO3 (stereo not given),-,-,56,103
ClCCN(CCCl)c1ccc(-n2cnc3c(Cl)ncnc32)cc1,-,-,55,-
O=C1NC2C(=CC(O)C(O)C2O)c2cc3c(c(O)c21)OCO3 (stereo not given),-,-,54,106
CC=Cc1ccc2n(c1=O)C[C@H]1[C@H](CO)[C@@H](C(=O)OC)[C@@H]2N1CC1CCCCC1 (mixture of isomers),-,-,-,-
CN1CCN(C(=O)CN=[N+]=[N-])CC1,.,.,-,.
CCN(CC)C(=O)c1ccc(NC(=O)Nc2ccccc2F)cc1,.,-,62,75
C[C@H](CO)N1C[C@H](C)[C@H](CN(C)C(=O)Oc2cccc3ccccc23)OCc2cn(nn2)CCCC1=O,-,-,-,-
O=[N+]([O-])c1ccc(N2CCOCC2)c2c1no[n+]2[O-],-,-24,-,.
O=C(C1CC1)N1C[C@@H]2N[C@H](C1)[C@@H]2c1ccc(-c2ccncc2)cc1,-,-,80,65
Cc1ccc(OC(F)F)c(N2C(=O)C3C4CCC(O4)C3C2=O)c1 (stereo not given),35,-,-,-
CC(=O)N1[C@@H]2Cn3c(ccc(-c4cccc(C(=O)N(C)C)c4)c3=O)[C@H]1[C@@H](C(=O)O)[C@@H]2CO,.,-,.,.
O=C(C1CC1)N1C[C@@H]2N[C@H](C1)C2c1ccc(-c2cncnc2)cc1 (stereo not given in full),-,-,-,-
SMILES,E-sel inducer,rRNA inh HTS,EWS-Fli inh,LGR2 inh
CCCCN=C[C@]12CCC(O)CC1(O)CCC1[C@@H]2CC[C@]2(C)[C@H](C3C=CC(=O)O3)CCC12O (stereo not given in full),.,-,73,85
CC12CCC3C(CCC4(O)CC(O)CCC34C=O)C1(O)CCC2C1=CC(=O)OC1 (stereo not given),-,-,52,84
O=C(Cc1ccccn1)N1CCCCN2[C@H](CO)[C@@H](c3ccc(-c4ccc(F)cc4)cc3)[C@@H]2C1,-,-,-,-
Cc1ccccc1-c1nc2ccccc2c(=O)n1C,.,-,-,-
CCc1ccc(NP(=O)(Oc2ccccc2F)Oc2ccccc2F)cc1,-,-,-,-
C=CCN1C(=S)N[C@@H]2c3ccccc3O[C@@]1(C)[C@@H]2C(=O)OCC,.,.,-,.
CC1CC(C)CC(C)C(O)C(C#N)=CC=CCC(C2CCCC2C(=O)O)OC(=O)CC(O)C(C)C1 (stereo not given),-,-,-,75
Ic1ccccc1CN[C@@H]1C2CCN(CC2)[C@@H]1C(c1ccccc1)c1ccccc1,-,.,-,70
CC12CC[C@H]3[C@@H](CCC4(O)C[C@H](O)CCC34/C=N/NC(=O)c3ccccc3Cl)C1(O)CCC2C1=CC(=O)OC1 (stereo not given in full),-,-,-,-
COc1cccc2c1C(=O)c1c(O)c3c(c(O)c1C2=O)CC(O)(C(C)=NO)CC3OC1CC(N)C(O)C(C)O1 (stereo not given),-,-,-,63
O=C(Cc1ccccn1)N1CCCCN2[C@H](CO)[C@H](c3ccc(-c4ccccc4F)cc3)[C@H]2C1,-,-,-,-
COC(=O)[C@H]1[C@H](CO)[C@H]2Cn3c(ccc(-c4ccccc4F)c3=O)[C@@H]1N2Cc1cccnc1,-,-,-,-
O=C(O)C[C@H]1CC[C@@H]2NC[C@H](O)COC[C@H]2O1,-,-,-,-
Cc1cccc(NP(=O)(Oc2ccccc2F)Oc2ccccc2F)c1C,.,-29,-,-
CCCCCCOc1ccc(CN2CCN(C)CC2)cc1,.,-25,-,-
N#Cc1cccc(-c2ccc([C@@H]3[C@H]4CN(C(=O)Cc5cccnc5)CCCCN4[C@H]3CO)cc2)c1,-,-,-,-
C[C@H]1O[C@@H](OC2CC[C@]3(C=O)[C@H]4CC[C@]5(C)[C@@H](C6=CC(=O)OC6)CC[C@]5(O)[C@@H]4CC[C@]3(O)C2)CC2OC(C)(C)OC21 (stereo not given in full),.,-,71,81
COC(=O)[C@@H]1[C@@H](CO)[C@@H]2Cn3c(ccc(-c4cccc(C(=O)N(C)C)c4)c3=O)[C@H]1N2CC1CC1,-,-,-,-
O=C(O)CCCc1ccc(N(CCCl)CCCl)cc1,-,.,-,-
CC(=O)OCC12CC(OC(=O)CC(C)C)C(C)=CC1OC1C(O)C(OC(C)=O)C2(C)C12CO2 (stereo not given),-,-,-,101
O=c1c2ccccc2nc(/C=C/c2ccc(O)cc2)n1-c1ccccc1O,.,-27,-,-
O=c1c2ccccc2nc(/C=C/c2ccc([N+](=O)[O-])o2)n1-c1ccc(O)cc1,.,-,84,54
Clc1ccccc1CN1CCN(c2ccccc2Cl)CC1,.,-42,-,-
NCCc1ccc(OCc2ccccc2)c(OCc2ccccc2)c1,-,.,-,88
CS(=O)(=O)N1CC2NC(C1)C2c1ccc(Br)cc1 (stereo not given),.,-,.,.
COc1ccc(-c2cc(=Nc3cccc(C(=O)O)c3)c3cc(C)ccc3o2)cc1,-,-,-,55
CCC(=O)N1N=C(c2c(O)n(CCc3ccccc3)c(=O)[nH]c2=O)CC1c1ccc(OC)c(OC)c1 (stereo not given),.,-28,-,-
CCN(CC)C(=O)c1ccc(NC(=O)CCCSc2ccccc2)cc1,-,-,-,-
C/C=C/c1ccc(C2[C@@H]3CN(Cc4cocn4)C[C@H]2N3)cc1 (stereo not given in full),-,-,-,-
